Reference: ChEMBL document CHEMBL1124173, “Enantiomers of 7-(2,3-epoxypropoxy)actinomycin D as dual-action DNA-acting antitumor agents” (J Med Chem, 1988)
Numbered stars: 1 amine (or outer) side, 2 acyl side, 3 side chain; on linkers, the order of the positions; unused ones are H or OH. Bridge positions count the residues as written; N and C are the ends. Square brackets hold non-standard residues; d marks the D form. Peptide text beside a SMILES is read from it. I, II: the chains in the order shown. Actinocin(1to9) = Cc1c2oc3c(C)ccc(C(=O)[*:2])c3nc-2c(C(=O)[*:1])c(N)c1=O; NMeV = CN[C@H](C(=O)O)C(C)C; Sar = CNCC(=O)O

What was measured:
Mus musculus [1] = species: Mus musculus; assay: percent increase in median life time (%ILS) measured in mice bearing leukemia L!210; type: functional
Procedure, shortened: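 CDF1 mice inoculated ip with 10^5 L1210 cells on day 0. Drug given ip on days 1, 5 and 9 at the optimal dose in mg/kg per injection. %ILS is the increase in median life span of treated dying animals versus untreated tumor-bearing mice. Over-60-day survivors are counted; 9 mice per group.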

Mus musculus [2] = species: Mus musculus; assay: Antitumor activity measured as optimal dose, against C26 colon carcinoma.; type: functional
Procedure, shortened: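 Primary colon C26 carcinoma cells (trypan blue excluding, 2.5 × 10^5 cells/mouse) implanted in CDF1 mice on day 0. Drug given ip on days 1, 5 and 9 in 0.1 mL 5% v/v Me2SO-saline. Optimal dose in […]; %ILS and 60-day survivors scored.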

Mus musculus [3] = assay: Antitumor activity measured as % increase in life span, for iv administration of compound and sc inoculation of B16 melanoma.
Mus musculus [4] = assay: Antitumor activity measured as median survival time, for ip administration and ip inoculation of B16 melanoma.; type: functional
Procedure, shortened: (§1)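 B16 brei (tumor weight/Hank's balanced salt solution 1:5, 0.2 mL) implanted sc or ip into groups of nine BDF1 mice on day 0. Drug given iv on day 1 (sc tumor) or ip on days 1, 5 and 9 (ip tumor), in 0.1 mL 5% v/v Me2SO-saline. Read-out is median survival time and %ILS versus untreated controls, excluding sixty-day survivors.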

P388/ADR [5] = assay: In vitro 50% Growth inhibition of actinomycin resistant P388/ADR cells; type: functional, Mus musculus; details: read-out: ID50 (the source's name)
Procedure, shortened: (§2)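 Actively growing tumor cells in vitro (actinomycin-resistant P388/ADR leukemia; sensitive B16 melanoma); ID50 is concentration (nM) needed for 50% growth inhibition.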

Mus musculus [6] = assay: Antitumor activity measured as % increase in life span, for ip administration of compound and ip inoculation of B16 melanoma.; type: functional; procedure, shortened: as §1
L1210 [7] = assay: 50% Inhibition of growth of L1210 cells in culture.; type: functional, Mus musculus; details: read-out: ID50 (the source's name)
Procedure, shortened: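 L1210 leukemia cells growing actively in culture; ID50 is drug concentration (nM) giving 50% inhibition of growth relative to untreated L1210 cells.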

P388/ADR [8] = assay: Antitumor activity against P388/ADR, in ip implanted CDF1 mice, treated ip, qd 1-9 measured as optimal dose; type: functional, Mus musculus
Procedure, shortened: (§3)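 P388/ADR leukemia implanted ip in CDF1 mice; drugs given ip once daily on days 1-9. Optimal dose recorded alongside median survival time and % increase in median life span of treated dying mice versus controls; survivors counted as >60-day survivors per group of 10.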

P388/ADR [9] = assay: Antitumor activity measured as Median survival time in days against P388/ADR, in ip implanted CDF1 mice, treated ip, qd 1-9; type: functional, Mus musculus
Procedure, shortened: (§4)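 P388/ADR leukemia, a P388/S subline made resistant to intercalators, implanted ip in CDF1 mice. Drug given ip daily on days 1-9 at optimal dose. Read-out is median survival time of tumor-bearing mice and %ILS of treated dying animals versus controls. Survivors beyond 60 days are counted; 10 mice per group.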

Mus musculus [10] = assay: Antitumor activity measured as median survival time, for iv administration and sc inoculation of B16 melanoma.
P388/ADR [11] = assay: Antitumor activity measured as %ILS against P388/ADR, in ip implanted CDF1 mice, treated ip, qd 1-9; type: functional, Mus musculus; procedure, shortened: as §4
B16 = assay: In vitro 50% Growth inhibition of sensitive B16 cells.; type: functional, Mus musculus; details: read-out: ID50 (the source's name); procedure, shortened: as §2
[12] = Molar ratio of DNA to total amount of compound that is bound both intercalatively and covalently to calf thymus DNA helix; type: functional
Procedure, shortened: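 [3H]Drug and purified calf thymus DNA dialyzed at 37 °C in Tris HCl pH 7.4 (20 mM per footnote; 25 mM in methods). Equilibrated complex precipitated twice with ethanol to remove unbound drug. Molar DNA/drug ratio based on total bound drug, intercalative plus covalent.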

Bos taurus = species: Bos taurus; assay: Thermal denaturation of calf thymus DNA measured as ΔTm; details: cattle, in vitro
Mus musculus [13] = species: Mus musculus; assay: Antitumor activity measured as optimal dose, for B16 melanoma.
L1210 [14] = assay: Optimal dose per injection, administered ip on days 1, 5, and 9, ip inoculation with 10E5 L1210 cells per CDF1 mouse on day 0.; type: functional
Procedure, shortened: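 CDF1 mice inoculated ip with 10^5 L1210 cells on day 0; drugs given ip on days 1, 5 and 9. Optimal dose in mg/kg per injection. %ILS is increase in median life span of treated dying mice over untreated tumor-bearing mice; survivors counted beyond 60 days, 9 per group.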

Mus musculus [15] = species: Mus musculus; assay: Antitumor activity measured as median survival time, against C26 colon carcinoma.; type: functional
Procedure, shortened: (§5)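 C26 primary colon carcinoma cells (trypan blue excluding, 2.5 × 10^5 cells/mouse) implanted in CDF1 mice on day 0. Drug given ip on days 1, 5 and 9 in 0.1 mL 5% v/v Me2SO-saline at optimal dose. Read-out is median survival time; %ILS is drug-treated over control, excluding survivors. Sixty-day survivors are counted.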

L1210 [16] = assay: Inhibition of synthesis of [methyl-14C] thymidine into DNA, in L1210 cells.; type: functional, cell-based, Mus musculus
Procedure, shortened: (§6)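 Actively growing L1210 cells in vitro. Incorporation of [5-3H]uridine into RNA, or [methyl-14C]thymidine into DNA, compared with untreated cells. IC50 is micromolar drug concentration giving 50% reduction in incorporation rate.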

L1210 [17] = assay: Inhibition of synthesis of [5-3H]-uridine into RNA in L1210 cells.; type: functional, cell-based, Mus musculus; procedure, shortened: as §6
Mus musculus [18] = species: Mus musculus; assay: Antitumor activity measured as % increase in life span, against C26 colon carcinoma.; type: functional; procedure, shortened: as §5
Mus musculus [19] = assay: Antitumor activity measured as % increase in life span, for iv administration of compound and sc inoculation of B16 melanoma.; remark: listed apart in the source
P388/ADR [20] = assay: Antitumor activity measured as Median survival time in days against P388/ADR, in ip implanted CDF1 mice, qd 1-9; type: functional, Mus musculus; procedure, shortened: as §4
P388/ADR [21] = assay: Antitumor activity measured as %ILS against P388/ADR, in ip implanted CDF1 mice, qd 1-9; type: functional, Mus musculus; procedure, shortened: as §4
[22] = Ratio of DNA to compound bound entirely by covalent bonding to DNA base.; type: functional
Procedure, shortened: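 [3H]Drug and purified calf thymus DNA dialyzed at 37 °C in Tris HCl buffer; complex twice ethanol-precipitated to remove unbound drug. Molar DNA/drug ratio calculated from drug bound only covalently to DNA bases.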

P388/ADR [23] = assay: Antitumor activity against P388/ADR cells in ip implanted CDF1 mice, qd 1-9 measured as optimal dose; type: functional, Mus musculus; procedure, shortened: as §3
P388/ADR [24] = assay: Antitumor activity measured as %ILS against P388/ADR cells in ip implanted CDF1 mice, qd 1-9; type: functional, Mus musculus; procedure, shortened: as §4
P388/ADR [25] = assay: Antitumor activity measured as Median survival time in days against P388/ADR cells in ip implanted CDF1 mice, qd 1-9; type: functional, Mus musculus; procedure, shortened: as §4
Mus musculus [26] = assay: Antitumor activity measured as median survival time, for iv administration and sc inoculation of B16 melanoma.; remark: listed apart in the source

Compound | ILS (Mus musculus [1]) [%] | Dose (Mus musculus [2]) [mg/kg] | MST (Mus musculus [4]) [days] | ILS (Mus musculus [6]) [%] | Dose (P388/ADR [8]) [mg/kg] | MST (P388/ADR [9]) [days] | MST (Mus musculus [10]) [days] | ILS (P388/ADR [11]) [%] | IC50 (P388/ADR [5]; Mus musculus, P388/ADR) [nM] | IC50 (L1210 [7]; Mus musculus, L1210) [nM] | Dose (Mus musculus [13]) [mg/kg] | Dose (L1210 [14]) [mg/kg] | MST (Mus musculus [15]) [days] | IC50 (B16; Mus musculus, B16) [nM] | also measured
Cc1c2oc3c(C)c(OCC4CO4)cc(C(=O)N[C@@H]4C(=O)N[C@H](C(C)C)C(=O)N5CCC[C@H]5C(=O)N(C)CC(=O)N(C)[C@@H](C(C)C)C(=O)O[C@@H]4C)c3nc-2c(C(=O)N[C@@H]2C(=O)N[C@H](C(C)C)C(=O)N3CCC[C@H]3C(=O)N(C)CC(=O)N(C)[C@@H](C(C)C)C(=O)O[C@@H]2C)c(N)c1=O (stereo in doubt) [listing 1 of 2 here] | 143 | 0.9 | 33 | 74 | 0.8 | 43 | 53 | 377 |  |  |  |  |  |  | ILS (Mus musculus [3]): 60%; IC50 (P388/ADR [5]): 135 nM; IC50 (L1210 [7]): 56.8 nM; IC50 (B16): 3.5 nM
Cc1c2oc3c(C)ccc(C(=O)N[C@@H]4C(=O)N[C@H](C(C)C)C(=O)N5CCC[C@H]5C(=O)N(C)CC(=O)N(C)[C@@H](C(C)C)C(=O)O[C@@H]4C)c3nc-2c(C(=O)N[C@@H]2C(=O)N[C@H](C(C)C)C(=O)N3CCC[C@H]3C(=O)N(C)CC(=O)N(C)[C@@H](C(C)C)C(=O)O[C@@H]2C)c(N)c1=O [DACTINOMYCIN] (I: T[dV]P[Sar][NMeV] / II: T[dV]P[Sar][NMeV]; ester I:1-I:C, II:1-II:C; linker I:N-II:N via Actinocin(1to9)) | 55 | 0.3 | 29 | 52 | 0.075 | 12 | 45 | 33 | 2500 | 60.1 | 0.9 | 0.025 | 33.5 | 3 | Ratio [12]: 26; ΔTm (Bos taurus): 7.1; IC50 (L1210 [16]; Mus musculus, L1210): 380 nM; IC50 (L1210 [17]; Mus musculus, L1210): 19 nM; ILS (Mus musculus [18]): 52%; ILS (Mus musculus [19]): 36%
Cc1c2oc3c(C)c(OCC4CO4)cc(C(=O)N[C@@H]4C(=O)N[C@H](C(C)C)C(=O)N5CCC[C@H]5C(=O)N(C)CC(=O)N(C)[C@@H](C(C)C)C(=O)O[C@@H]4C)c3nc-2c(C(=O)N[C@@H]2C(=O)N[C@H](C(C)C)C(=O)N3CCC[C@H]3C(=O)N(C)CC(=O)N(C)[C@@H](C(C)C)C(=O)O[C@@H]2C)c(N)c1=O (stereo in doubt; 3b) | 186 | 0.6 | 39 | 105 | 0.65 |  | 54 |  | 80 | 28.7 | 1 | 0.05 | 36 | 2.5 | ILS (Mus musculus [3]): 64%; MST (P388/ADR [20]): 40 days; ILS (P388/ADR [21]): 344%; ILS (Mus musculus [18]): 64%
Cc1c2oc3c(C)c(OCC4CO4)cc(C(=O)N[C@@H]4C(=O)N[C@@H](C(C)C)C(=O)N5CCC[C@H]5C(=O)N(C)CC(=O)N(C)[C@@H](C(C)C)C(=O)O[C@H]4C)c3nc-2c(C(=O)N[C@@H]2C(=O)N[C@@H](C(C)C)C(=O)N3CCC[C@H]3C(=O)N(C)CC(=O)N(C)[C@@H](C(C)C)C(=O)O[C@H]2C)c(N)c1=O (stereo in doubt; 3b) |  |  |  |  |  |  |  |  |  |  |  |  |  |  | Ratio [12]: 32; Ratio [22]: 480
Cc1c2oc3c(C)c(OCC4CO4)cc(C(=O)N[C@@H]4C(=O)N[C@H](C(C)C)C(=O)N5CCC[C@H]5C(=O)N(C)CC(=O)N(C)[C@@H](C(C)C)C(=O)O[C@@H]4C)c3nc-2c(C(=O)N[C@@H]2C(=O)N[C@H](C(C)C)C(=O)N3CCC[C@H]3C(=O)N(C)CC(=O)N(C)[C@@H](C(C)C)C(=O)O[C@@H]2C)c(N)c1=O (stereo in doubt) [listing 2 of 2 here] |  |  |  |  |  |  |  |  |  |  |  |  |  |  | ΔTm (Bos taurus): 5; IC50 (L1210 [16]; l1210): 60 nM; IC50 (L1210 [17]; l1210): 50 nM
CO[C@@]12[C@H](COC(N)=O)C3=C(C(=O)C(C)=C(N)C3=O)N1C[C@@H]1N[C@@H]12 [MITOMYCIN] |  |  |  |  |  |  |  |  |  |  |  |  |  |  | Dose (P388/ADR [23]): 1 mg/kg; ILS (P388/ADR [24]): 400%; MST (P388/ADR [25]): 45 days
Cc1c2oc3c(C)c(OC[C@H]4CO4)cc(C(=O)N[C@@H]4C(=O)N[C@H](C(C)C)C(=O)N5CCC[C@H]5C(=O)N(C)CC(=O)N(C)[C@@H](C(C)C)C(=O)O[C@@H]4C)c3nc-2c(C(=O)N[C@@H]2C(=O)N[C@H](C(C)C)C(=O)N3CCC[C@H]3C(=O)N(C)CC(=O)N(C)[C@@H](C(C)C)C(=O)O[C@@H]2C)c(N)c1=O | 199 | 0.6 | 39 | 105 | 0.3 | 45 |  | 400 | 40 | 23.1 | 1 | 0.05 | 41.5 | 2 | MST (Mus musculus [26]): 56 days; %ILS (Mus musculus [18]): 89%; ILS (Mus musculus [19]): 70%
